The record followed here is ChEMBL document CHEMBL1144934, “Efficacious and orally bioavailable thrombin inhibitors based on a 2,5-thienylamidine at the P1 position: discovery of N-carboxymethyl-d-diphenylalanyl-l-prolyl[(5-amidino-2-thienyl)methyl]amide” (J Med Chem, 2003).

Molecules are shown by their SMILES. Values joined by “and” are separate entries in the source; they are usually repeats but may differ in a detail not shown here. Equal values may be shown once.

Data set [1] can be described thus: Steady state volume of distribution (Vdss) was evaluated at 2 mg/kg after intravenous dosing in monkey. More on the design: dose 2 mg/kg. Format: functional, organism-based.
The target in the next data set is T1, Serine protease 1 (Bos taurus, UniProt P00760).
T1 sequence (P00760 whole entry): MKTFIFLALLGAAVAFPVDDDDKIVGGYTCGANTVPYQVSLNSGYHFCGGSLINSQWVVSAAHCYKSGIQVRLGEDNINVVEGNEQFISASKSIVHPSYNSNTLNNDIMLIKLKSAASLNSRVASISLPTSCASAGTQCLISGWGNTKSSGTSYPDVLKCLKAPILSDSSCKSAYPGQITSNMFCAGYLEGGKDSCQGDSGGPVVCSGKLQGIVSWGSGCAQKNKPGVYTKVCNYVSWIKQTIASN
Briefly: In vitro inhibition constant (Ki) against […] trypsin was determined.

Data set [2] in a line: In vitro metabolic stability was determined using liver S9 fraction from monkey at initial concentration of 20 uM. Format: ADME, subcellular. The following applies: simiiformes, read-out: Recovery. The gist of the method: (§1)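 Liver S9 (9000g supernatant of homogenate in Tris-acetate pH 7.4, KCl, EDTA) from rat, dog, monkey (pooled, n = 2) or human (n = 2); 20 µM final compound with NADPH generating system and S9 6.72 mg/mL in 100 mM phosphate pH 7.4, 37 °C. Samples methanol-deproteinized, HPLC; recovery after 30 min reported; no-NADPH control.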

Data set [3] in a line: Maximal plasma concentration in monkeys after 20 mg/kg oral dose. The following applies: cynomolgus monkey.
Data set [4] in a line: Bioavailability in rat. Format: ADME, organism-based. The note with it: in vivo.
Data set [5] can be described thus: Steady state volume of distribution (Vdss) was determined after intravenous dosing at 10 mg/kg in rat. Format: ADME, organism-based. More on the design: dose 10 mg/kg, route intravenous. The following applies: in vivo, read-out: Vdss. The gist of the method:
(§2)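 Male Sprague–Dawley rats (250–300 g), femoral artery and vein cannulated under light ether anesthesia; after recovery, 10 mg/kg given via femoral vein. Arterial blood sampled at 0, 1, 5, 15, 30, 60, 90, 120, 180, 240 min, collected into heparinized tubes, deproteinized with 2 volumes methanol, centrifuged; supernatant analyzed by HPLC (0.1% TFA/acetonitrile 81:19).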

Data set [6] addresses Thrombin and coagulation factor X (Homo sapiens) (UniProt P00734+P00742). The data set can be described thus: Selectivity of compound was determined between thrombin and human factor Xa. Format: protein assay.
In data set [7] the test system is thrombin (Homo sapiens) & trypsin (Bos taurus). The data set can be described thus: Selectivity of compound was determined between thrombin and bovine trypsin.
The next data set deals with Trypsin (Homo sapiens, UniProt P07477+P07478+P35030). Briefly: In vitro inhibition constant (Ki) against human trypsin was determined. Format: protein assay.
Data set [8] is described as follows: Area under curve (AUC) was determine after oral dosing at 20 mg/kg in monkey.
Data set [9] can be described thus: Area under curve (AUC) was determined after intravenous dosing at 10 mg/kg in rat. More on the design: dose 10 mg/kg, route intravenous. The following applies: in vivo. Format: ADME, organism-based. An outline of the steps:
as §2

Data set [10] is described as follows: Time of maximum plasma concentration of compound in monkey at 5 mg/kg was determined. Details: dose 5 mg/kg. Format: functional, organism-based.
For data set [11], the species on record is Rattus norvegicus. The data set can be described thus: (§3) In vitro concentration of inhibitor to double the activated partial thromboplastin time was evaluated in rat. Format: functional. An outline of the steps:
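Rat plasma mixed with inhibitor and an equal volume of aPTT reagent (Platelin LS), incubated 5 min at 37 °C, then 100 μL of 25 mM CaCl2 added. Clotting time read on an automatic coagulometer. Value taken as the inhibitor concentration that doubles aPTT.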

Data set [12] in a line: Clearance value was determined after intravenous dosing at 2.5 mg/kg. Format: functional, organism-based. Details: dose 2.5 mg/kg.
A short description of data set [13]: Half life of compound (t 1/2) was evaluated at 2.5 mg/kg after intravenous dosing. Format: functional, organism-based. Details: dose 2.5 mg/kg.
Data set [14] in a line: Clearance value was determined after intravenous dosing at 10 mg/kg in rat. Format: ADME, organism-based. Details: dose 10 mg/kg, route intravenous. The following applies: in vivo. An outline of the steps:
as §2

Data set [15] is described as follows: Clearance was determined after intravenous dosing at 2 mg/kg in monkey. Format: functional, organism-based. More on the design: dose 2 mg/kg.
Data set [16] relates to Rattus norvegicus. The data set can be described thus: Ex vivo activated clotting time was measured in rat plasma at 1 mg/kg. Format: functional.
In a further data set the target is Coagulation factor X (Homo sapiens, UniProt P00742). Briefly: In vitro inhibition constant (Ki) against human Coagulation factor X was determined.
The species named for data set [17] is Rattus norvegicus. Briefly: Ex vivo concentration of inhibitor to double the activated clotting time was measured in rat plasma. Format: functional.
Data set [18] has as its system Rattus norvegicus. Briefly: In vivo inhibition of thrombus formation in thromboplastin-induced deep vein thrombosis (DVT) rat model after iv bolus dosing at 1 mg/kg. Format: functional.
Data set [19] deals with Thrombin & trypsin (Homo sapiens) (UniProt P00734+P07477+P07478+P35030). Briefly: Selectivity of compound was determined between thrombin and human trypsin. Format: protein assay.
A short description of data set [20]: Maximal plasma concentration in dogs after 5 mg/kg oral dose. Format: ADME, organism-based, Canis lupus familiaris. More on the design: dose 5 mg/kg, route oral. The note with it: dog.
Data set [21] is described as follows: Steady state volume of distribution (Vdss) was evaluated at 2.5 mg/kg after intravenous dosing. Format: functional, organism-based. Details: dose 2.5 mg/kg.
Data set [22] is described as follows: Area under curve (AUC) was determine after intravenous dosing at 2 mg/kg in monkey. Details: dose 2 mg/kg. Format: functional, organism-based.
The nature of data set [23]: Half life of compound (t 1/2) was evaluated at 5 mg/kg after postoral dosing. Format: functional, organism-based. More on the design: dose 5 mg/kg.
For data set [24], the species on record is Homo sapiens.
Another data set has as its target Plasminogen (Homo sapiens, UniProt P00747). Briefly: In vitro inhibition constant (Ki) against human plasmin was determined.
In data set [25] the test system is Canis lupus familiaris. Briefly: Bioavailability of compound (F %) was evaluated at 5 mg/kg in dog. Format: functional, organism-based.
Data set [26] is described as follows: Selectivity of compound was determined between thrombin and human plasmin.
Data set [27] deals with Canis lupus familiaris. The data set can be described thus: Area under curve (AUC) was determine after intravenous dosing at 2.5 mg/kg in dog.
Data set [28] deals with Tissue-type plasminogen activator (Homo sapiens, UniProt P00750). The data set can be described thus: In vitro inhibition constant (Ki) against human Tissue type plasminogen activator was determined.
Data set [29] in a line: Half life of compound (t 1/2) was evaluated at 20 mg/kg after postoral dosing in monkey. Format: functional, organism-based. More on the design: dose 20 mg/kg.
The nature of data set [30]: Half life of compound (t 1/2) was evaluated at 2 mg/kg after intravenous dosing in monkey. Format: functional, organism-based. More on the design: dose 2 mg/kg.
The nature of data set [31]: Selectivity of compound was determined between thrombian and human t-PA.
The nature of data set [32]: In vitro metabolic stability was determined using liver S9 fraction from dog at initial concentration of 20 uM. Format: ADME, Canis lupus familiaris. The note with it: read-out: Recovery. The gist of the method: as §1
Data set [33] is described as follows: Area under curve (AUC) was determine after postoral dosing at 5 mg/kg in dog. Format: functional, organism-based. Details: dose 5 mg/kg.
The species named for data set [34] is Homo sapiens. The data set can be described thus: (§4) In vitro metabolic stability was determined using liver S9 fraction from human at initial concentration of 20 uM. Format: ADME. The note with it: 20 µM. An outline of the steps:
as §1

Data set [35] is described as follows: as §4. Format: ADME. The note with it: liver S9 fraction, read-out: Recovery. The gist of the method:
as §1

A short description of data set [36]: Half life of compound was determined after intravenous dosing at 10 mg/kg in rat. Format: ADME, organism-based. More on the design: dose 10 mg/kg, route intravenous. The following applies: in vivo. The gist of the method: as §2
Another data set has as its system Primates. Briefly: Bioavailability of compound(F %) was evaluated at mg/kg in Monkey. Format: functional, organism-based.
Data set [37] can be described thus: In vitro metabolic stability was determined using liver S9 fraction from rat at initial concentration of 20 uM. Format: ADME. The following applies: read-out: Recovery. The gist of the method:
as §1

The target in another data set is Prothrombin (Homo sapiens, UniProt P00734). Briefly: In vitro inhibition constant (Ki) against human thrombin.
The species entered for data set [38] is Rattus norvegicus. The description is as §3. Format: functional. This is another data set of the same source.
A short description of data set [39]: Area under curve (AUC) was measured after oral dosing at 30 mg/kg in rat. Format: ADME, organism-based. Details: dose 30 mg/kg, route oral. The note with it: in vivo.
Data set [40] can be described thus: Maximal plasma concentration in rats after 30 mg/kg oral dose. The following applies: rat. Format: ADME, organism-based. More on the design: dose 30 mg/kg, route oral.

Chain of Plasminogen (P00747 97-580 limits assumed): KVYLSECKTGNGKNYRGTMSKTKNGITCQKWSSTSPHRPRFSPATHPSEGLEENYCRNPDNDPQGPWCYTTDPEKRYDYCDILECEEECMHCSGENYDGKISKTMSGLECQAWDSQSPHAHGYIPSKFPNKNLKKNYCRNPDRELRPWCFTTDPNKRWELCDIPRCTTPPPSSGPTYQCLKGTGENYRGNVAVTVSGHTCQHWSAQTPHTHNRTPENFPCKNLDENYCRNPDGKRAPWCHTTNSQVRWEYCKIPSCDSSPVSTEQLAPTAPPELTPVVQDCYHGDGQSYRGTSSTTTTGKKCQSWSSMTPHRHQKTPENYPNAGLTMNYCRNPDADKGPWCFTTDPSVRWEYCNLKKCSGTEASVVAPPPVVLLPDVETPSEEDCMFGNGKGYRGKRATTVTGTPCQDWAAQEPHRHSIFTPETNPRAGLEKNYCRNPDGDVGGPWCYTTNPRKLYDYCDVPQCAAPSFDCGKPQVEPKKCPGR
Chain of Plasminogen (P00747 581-810 limits assumed): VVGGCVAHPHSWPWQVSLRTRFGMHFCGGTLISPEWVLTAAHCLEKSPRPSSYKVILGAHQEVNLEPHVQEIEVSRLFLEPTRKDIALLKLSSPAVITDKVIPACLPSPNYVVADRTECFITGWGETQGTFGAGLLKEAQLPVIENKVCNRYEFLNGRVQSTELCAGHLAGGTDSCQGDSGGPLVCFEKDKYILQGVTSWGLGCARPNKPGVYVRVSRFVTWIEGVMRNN
Chain of Tissue-type plasminogen activator (P00750 whole entry): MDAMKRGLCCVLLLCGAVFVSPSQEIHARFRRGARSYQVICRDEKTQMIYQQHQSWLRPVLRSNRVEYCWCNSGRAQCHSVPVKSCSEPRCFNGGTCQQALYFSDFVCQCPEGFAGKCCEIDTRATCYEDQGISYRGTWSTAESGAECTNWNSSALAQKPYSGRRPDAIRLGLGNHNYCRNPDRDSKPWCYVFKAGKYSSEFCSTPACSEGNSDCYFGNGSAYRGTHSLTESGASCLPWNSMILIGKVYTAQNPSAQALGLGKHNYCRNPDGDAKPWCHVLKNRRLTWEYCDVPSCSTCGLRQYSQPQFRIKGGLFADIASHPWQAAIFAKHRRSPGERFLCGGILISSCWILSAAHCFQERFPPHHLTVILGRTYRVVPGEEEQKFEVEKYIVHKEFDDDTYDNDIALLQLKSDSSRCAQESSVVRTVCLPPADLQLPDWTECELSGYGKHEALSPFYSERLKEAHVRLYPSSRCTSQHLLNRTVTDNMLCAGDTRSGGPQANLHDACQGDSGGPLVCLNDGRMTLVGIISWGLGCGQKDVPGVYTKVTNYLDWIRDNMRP
Chain of Thrombin and coagulation factor X (Homo sapiens) (P00742 whole entry, looked up, other chains not shown): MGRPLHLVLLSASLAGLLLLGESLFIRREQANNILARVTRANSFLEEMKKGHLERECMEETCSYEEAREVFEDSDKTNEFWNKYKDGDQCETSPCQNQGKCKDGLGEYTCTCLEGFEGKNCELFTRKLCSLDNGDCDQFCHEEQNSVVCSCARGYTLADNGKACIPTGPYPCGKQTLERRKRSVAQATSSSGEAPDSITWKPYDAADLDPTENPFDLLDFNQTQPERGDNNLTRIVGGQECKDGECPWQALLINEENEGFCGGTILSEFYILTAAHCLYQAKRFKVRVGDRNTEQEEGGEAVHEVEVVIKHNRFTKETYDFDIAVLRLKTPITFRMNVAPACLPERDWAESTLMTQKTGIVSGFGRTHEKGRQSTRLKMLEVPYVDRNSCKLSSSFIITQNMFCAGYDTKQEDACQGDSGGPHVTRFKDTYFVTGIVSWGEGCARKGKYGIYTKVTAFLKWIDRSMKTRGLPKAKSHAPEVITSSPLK
Chain of Coagulation factor X (P00742 41-179 limits assumed): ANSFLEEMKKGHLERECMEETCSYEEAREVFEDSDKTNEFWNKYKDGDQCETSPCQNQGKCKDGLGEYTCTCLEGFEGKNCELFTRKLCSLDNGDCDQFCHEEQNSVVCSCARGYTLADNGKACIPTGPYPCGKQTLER
Chain of Coagulation factor X (P00742 235-488 limits assumed): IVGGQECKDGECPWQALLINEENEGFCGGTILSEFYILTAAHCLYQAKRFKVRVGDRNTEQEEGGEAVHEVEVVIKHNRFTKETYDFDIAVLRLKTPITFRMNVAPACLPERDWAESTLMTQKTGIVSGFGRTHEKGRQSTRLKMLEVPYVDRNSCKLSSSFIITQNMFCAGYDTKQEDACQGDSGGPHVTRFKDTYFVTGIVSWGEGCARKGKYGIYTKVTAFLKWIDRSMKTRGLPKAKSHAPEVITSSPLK

For `N=C(N)c1ccc(CNC(=O)[C@@H]2CCCN2C(=O)[C@H](NCC(=O)O)C(c2ccccc2)c2ccccc2)s1`, the figures for the Vdss in data set [1] and in [21] were 0.23 L/kg and 0.223 L/kg, respectively. In addition, the inhibitory constant (Ki) on Serine protease 1 is 3 nM; at Trypsin it was 0.3 nM; at Coagulation factor X, 2250 nM; on Plasminogen it was 7400 nM; in [28], 433 nM. Besides, the remaining at 20 µM in data set [2] came out at 83%; in data set [32], 99%; in [35] it was 95%. The Cmax amounted to 2100 ng/mL in data set [3] and 3800 ng/mL in data set [20]. For the same molecule, the bioavailability in data set [4] was 43%; in the data set with Canis lupus familiaris [25], 42%; in the data set on Primates, 15%. In addition, in [5], the Vd was 0.258 L/kg. Besides, the Selectivity in data set [6] is over 10000; in data set [7] it was 200; in [19], 20; in [26], over 10000; in [31], over 10000. Further, the AUC in data set [8] was 5150 ng·h/mL; in [9] it was 17600 ng·h/mL; in [22], 3420 ng·h/mL; with Canis lupus familiaris [27] it was 7620 ng·h/mL; in data set [33], 6050 ng·h/mL. Moreover, the Tmax in data set [10] was 30 min and 90 min. The APTT in the data set filed under Rattus norvegicus [11] was found to be 0.97 µM; in the data set listed under Homo sapiens [24] it was 0.23 µM. Moreover, the CL (mL.min-1.kg-1) was 5.9 in [12] and 9.8 in data set [15]. Also, the T1/2 in [13] was found to be 54 min; in data set [23] it was 68 min; in [29], 58 min; in data set [30], 23 min. Further, in data set [14], the clearance came to 9.6 mL/min/kg. Further, the ACT in the data set with Rattus norvegicus [16] was found to be 12. For the same molecule, in the data set listed under Rattus norvegicus [17], the “Concentration to double activated clotting time” value (“Concentration” below) came out at 0.85 µM. Moreover, the inhibition in vivo at 1 mg/kg in the data set with Rattus norvegicus [18] worked out at 100%. In the data set listed under Homo sapiens [34], the Recovery is reported as 95%. The molecule further showed a half-life in [36] of 47 min.

Regarding `COC(=O)N[C@@H](C(=O)N1CCC[C@H]1C(=O)NCc1ccc(C(=N)N)s1)C(c1ccccc1)c1ccccc1`, the remaining at 20 µM in data set [2] was under 10%; in data set [37], 60%; in [32], 91%; in data set [35], 38%. The molecule further returned a bioavailability in data set [4] of 8%. Further, in data set [5], the Vd is 0.152 L/kg. Also, the figures for the AUC in data set [9] and in [39] were 31200 ng·h/mL and 7100 ng·h/mL, respectively. Moreover, in [14], the clearance was 5.4 mL/min/kg. The ACT in the data set with Rattus norvegicus [16] was determined as 5.2. Further, the “Concentration” value in the data set listed under Rattus norvegicus [17] came out at 3.75 µM. Also, in the data set on Rattus norvegicus [18], testing at 1 mg/kg gave an inhibition in vivo of 93%. This molecule yielded a Ki at Prothrombin of 0.015 nM. For the same molecule, the figures for the APTT in the data set listed under Homo sapiens [24] and in the data set listed under Rattus norvegicus [38] were 0.34 µM and 2.85 µM, respectively. Also, the maximum concentration (Cmax) in data set [40] is 4100 ng/mL. In addition, the half-life in [36] amounted to 53 min.

For `N=C(N)c1ccc(CNC(=O)[C@@H]2CCCN2C(=O)[C@H](NS(N)(=O)=O)C(c2ccccc2)c2ccccc2)s1`, the remaining at 20 µM is 81% in data set [2], 84% in data set [37], 96% in data set [32] and 86% in data set [35]. This molecule also gave a bioavailability in [4] of 11%. In data set [5], the Vd was 0.31 L/kg. Also, the results for the AUC in data set [9] and in data set [39] were 14400 ng·h/mL and 4700 ng·h/mL, respectively. This molecule also yielded a clearance in data set [14] of 11.6 mL/min/kg. Besides, the “Concentration” value in the data set filed under Rattus norvegicus [17] stood at 2.09 µM. In the data set on Rattus norvegicus [18], this molecule gave an inhibition in vivo at 1 mg/kg of 100%. In addition, the values for the APTT in the data set listed under Homo sapiens [24] and in the data set listed under Rattus norvegicus [38] were 0.19 µM and 1.5 µM, respectively. Further, in data set [36], the half-life is 34 min.
